Compound activity from PubChem.
bovine MsrA act: bovine MsrA enzyme activators, primary screen, biochemical, absorbance, HTS. Methionine sulfoxide reductase A (Bos taurus). activation, % at 10.6 µM. hit rate 0.3% among 360,000. purified bovine MsrA, absorbance read-out; in the data active = activation above about 7.5%;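 note: 0% = vehicle and 100% = reference activator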
proCasp7 act: procaspase-7 activators, primary screen, counter-screen for procaspase-3 activator project, biochemical, absorbance, HTS, human; Caspase-7 (Homo sapiens), P55210; recombinant procaspase-7, Ac-DEVD-pNA absorbance 405 nm; D23A/D198A/D206A triple mutant, cannot self-cleave; scale: DMSO 0, 5 µM enzyme 100; activation, % at 8.5 µM; hit rate 0.093% among 330,000; AID 463210, 2010;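 active = percent activation above the screen-wide mean plus 3 SD, cut at about 25% in these data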
Target sequence (P55210 whole entry D23A/D198A/D206A): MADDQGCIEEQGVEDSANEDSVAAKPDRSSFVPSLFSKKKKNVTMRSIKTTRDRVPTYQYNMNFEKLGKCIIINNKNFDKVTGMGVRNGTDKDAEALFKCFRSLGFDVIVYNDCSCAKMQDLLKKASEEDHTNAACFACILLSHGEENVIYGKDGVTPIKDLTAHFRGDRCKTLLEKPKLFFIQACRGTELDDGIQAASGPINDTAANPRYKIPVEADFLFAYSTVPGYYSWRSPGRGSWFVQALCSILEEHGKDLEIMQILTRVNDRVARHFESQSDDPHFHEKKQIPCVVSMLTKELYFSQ
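System: Procaspase-7 triple mutant (PC-7 D3A); measure: % activation from two-timepoint absorbance difference, scaled to controls; times: 1 h compound preincubation, 2 h substrate cleavage, 25 °C; also added: Ac-DEVD-pNA substrate, 400 µM as added; measured by: Epi-absorbance of released pNA at 405 nm, two timepoints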
proCasp3 act: activators of human procaspase-3 D3A mutant, primary screen, biochemical, absorbance, PC-3 D3A mutant, single concentration; recombinant procaspase-3 D3A, Ac-DEVD-pNA absorbance 405 nm; activation, % at 8.5 µM; hit rate 0.11% among 330,000;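 active = activation above the mean of all tested compounds plus 3 SD, cut at about 21% in these data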;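 note: 0% = DMSO alone and 100% = DMSO wells spiked with extra 5 µM PC-3 D3A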
Target sequence (P42574 whole entry D9A/D28A/D175A): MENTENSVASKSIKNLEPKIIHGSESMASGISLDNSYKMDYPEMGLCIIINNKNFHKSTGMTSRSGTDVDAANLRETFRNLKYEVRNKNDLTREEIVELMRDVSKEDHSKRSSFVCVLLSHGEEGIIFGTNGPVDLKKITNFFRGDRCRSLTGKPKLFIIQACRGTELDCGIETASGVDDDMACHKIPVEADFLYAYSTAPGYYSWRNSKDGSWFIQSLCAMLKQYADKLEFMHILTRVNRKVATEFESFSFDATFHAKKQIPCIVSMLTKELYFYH
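Assay system: Autoprocessing-dead procaspase-3 D3A mutant enzyme; also added: Ac-DEVD-pNA; doses: one concentration, 8.5 µM nominal, 0.8% DMSO; times: 1 h compound preincubation, 2 h substrate hydrolysis at 25 °C; technique: 405 nm absorbance of p-nitroaniline, reads at 0 and 120 min; measure: % activation between DMSO and enzyme-spiked controls; repeats: single replicate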
MsrA inhibitor: bovine MsrA enzyme inhibitors, primary screen, biochemical, absorbance, HTS. Methionine sulfoxide reductase A (Bos taurus). purified bovine MsrA, absorbance read-out. inhibition, % at 15.5 µM. hit rate 0.75% among 360,000;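 note: 0% = vehicle wells with enzyme and 100% = reference inhibitor wells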
MsrA inh confirm: bovine MsrA inhibitors, retest, confirmation, biochemical, absorbance, HTS; shares compounds with MsrA inhibitor; purified bovine MsrA, absorbance read-out; inhibition, % at 15.5 µM; hit rate 41% among 2,300;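 note: coupled to thioredoxin reductase with NADPH and selenocystamine and DMSO as substrate; 0% = vehicle only and 100% = full effect of reference inhibitor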
Numbers without * were called inactive; nt = no result given. Only some compounds are listed: those with a hit (about 1.2% of all), similar ones and a draw of the others. Cut-off read from the data, not from the text of the source, unless noted: active = inhibition above about 4.5%; inactive = the rest.

SMILES	bovine MsrA act	proCasp7 act	proCasp3 act	MsrA inhibitor	MsrA inh confirm
O=C(O)c1ccc(/C=N/Nc2ccc(C(F)(F)F)cn2)cc1	-9	nt	nt	7.0*	6.3*
O=S1(=O)N=C(N2CCCc3ccccc32)c2ccccc21	-2	-4	2	10*	3
O=C(c1ccccc1)N1CCC2CCN(S(=O)(=O)c3ccccc3)CC21 (stereo not given)	nt	nt	nt	0	nt
CCOC(=O)c1sc(NC(=O)C2=COCCO2)c(C#N)c1C	-3	6	-5	5.8*	2
COC(=O)[C@]12C[C@H](CC(=O)NCc3cccc(C(F)(F)F)c3)C(=O)N(CCC3=CCCCC3)C1=C[C@H](COCc1ccccc1)O[C@@H]2C	nt	nt	nt	0	nt
COc1cc(/C=N/Nc2nc3ccccc3[nH]2)cc(OC)c1O	-7	-30	-10	5.1*	4.7*
O=C(Nc1ccc(C(=O)O)cc1)/C(=C\C=C\c1ccccc1)NC(=O)c1ccccc1Br	-12	1	-2	8.7*	6.4*
COC(=O)c1cc2c(c3c4cc(OC)ccc4n(S(=O)(=O)c4cccc(C)c4)c13)C(=O)N(Cc1ccc(C(F)(F)F)cc1)C2	nt	nt	nt	1	nt
Cc1ccc(-c2nc3ccccc3o2)cc1NC(=O)Cc1cccs1	-2	9	-4	0	nt
CC(C)C[C@H]1CN([C@@H](Cc2ccccc2)CN2CCC[C@H]2CN2C(=O)C(=O)NC[C@@H]2Cc2ccc(O)cc2)C(=O)C(=O)N1CC1CCCCC1	-2	nt	nt	1	nt
Nc1ccc(C(=O)N/N=C/c2sc(N3CCOCC3)nc2-c2ccccc2)cc1	-3	7	8	7.4*	4
CN(C)c1ccc(C=NCC2(O)CCOC(C)(C)C2)cc1 (stereo not given)	-10	7	2	5.2*	4.8*
CCN(/N=C/c1cccs1)c1cc(=O)n(C)c(=O)[nH]1	-4	3	3	7.2*	6.7*
O=C1c2ccccc2C(=O)C1c1ccc(Br)cc1	0	-8	1	0	nt
O=C(N/N=C/C(Cl)=C\c1ccccc1)c1cnccn1	-17	-5	-4	4	nt
COC(=O)C1=C(C)N(Cc2cccc(C(F)(F)F)c2)C(=NCc2cc(OC)c(OC)c(OC)c2)NC1c1ccccc1C(F)(F)F (stereo not given)	nt	nt	nt	-1	nt
O=C(N/N=C/c1ccc([N+](=O)[O-])cc1)c1ccc2nc[nH]c2c1	-1	0	3	5.6*	4.8*
C=CCc1c(C)nc(C)nc1N/N=C/c1ccc(F)cc1	-5	5	1	3	nt
COc1cccc(CNC(=O)[C@H]2CCCN2C(=O)[C@H]2CCCN2C(=O)c2c(F)cccc2F)c1	nt	nt	nt	0	nt
Cc1ccc(S(=O)(=O)N(C)[C@H]2C[C@H]3c4[nH]c5c(-c6ccccc6)cccc5c4CCN3C(=O)[C@H]2[C@H](C)O)cc1	nt	nt	nt	1	nt
Cc1ccc2nc(/C(C#N)=N/O)[nH]c2c1	-6	10	9	5.1*	3
COc1ccc(/C=C/C(=O)Nc2ccc(-n3nncc3-c3ccc(OC)c(OC)c3)cc2)cc1OC	-2	-9	2	5.1*	4
COc1cccc(/C=N/NC(=O)c2cnccn2)c1O	0	8	6	3	nt
COC(=O)C1=C(C)NC(=S)N(C(C)=O)C1c1ccc(OC)c(OC)c1 (stereo not given)	-5	6	3	4.7*	3
Cc1cc(=O)[nH]c(N/N=C/c2sccc2C)n1	-4	7	1	4.8*	5.3*
SMILES	bovine MsrA act	proCasp7 act	proCasp3 act	MsrA inhibitor	MsrA inh confirm
COc1ccc(Nc2nc3cc(C)ccc3cc2C#N)cc1	-4	12	9	8.7*	6.9*
O=C(O)c1ccc(/C=N/Nc2nc3ccccc3[nH]2)cc1	-4	6	-3	2	nt
COc1ccc2cc3cc(C(=O)NCCCN4CCOCC4)oc3nc2c1	-7	-5	-2	6.6*	4
Cn1nc(C(=O)OCC(=O)Nc2ccccc2[N+](=O)[O-])c2ccccc2c1=O	-3	-3	-3	0	nt
C[C@H]1Cn2cnc(C(=O)N3CCN(c4ccccc4)CC3)c2C(=O)N1	nt	nt	nt	0	nt
O=C(O)c1cccc(N/N=C/c2sc(N3CCOCC3)nc2-c2ccccc2)c1	-15	-6	-7	19*	17*
Cc1ccc(/C=C/C(=O)Nc2cccc(S(=O)(=O)N3CCOCC3)c2)o1	-6	-13	-6	5.0*	4.9*
CCOC(=O)CSC1=C(C#N)C(=O)NC(c2ccc(OC)cc2)S1 (stereo not given)	-1	-18	-2	6.6*	6.3*
COc1ccc2c(c1)c(C(=O)N/N=C/c1ccc(O)c(O)c1)c(C)n2C	-10	-4	-6	5.5*	4
CCOC(=O)Nc1ccc2c(COC(=O)CN(C)S(=O)(=O)c3ccc(C)cc3)cc(=O)oc2c1	-7	6	10	-1	nt
C=CCOc1cccc(/C=C\c2nc(O)c([N+](=O)[O-])c(=O)[nH]2)c1	-2	8	-3	4.8*	4
O=C(N[C@H](Cc1ccccc1)C(=O)N1CCN(c2ncccn2)CC1)[C@H]1O[C@@H](n2ccc(=O)[nH]c2=O)[C@H](O)[C@@H]1O	nt	nt	nt	2	nt
O=C(OCCN1CCCCC1)C1(c2ccccc2)CCCC1	-4	0	2	0	nt
Cc1ccc(C(C)C)cc1OCC(=O)Nc1nnc(C2CC2)s1	-3	2	-3	0	nt
COC(=O)CC(=O)CC(NS(=O)(=O)c1ccc(C)cc1)c1ccccc1 (stereo not given)	nt	nt	nt	-1	nt
Cc1ccc(/C=N\NC(=O)c2ccc3c(c2)OCO3)o1	-8	6	-2	4.9*	5.4*
CC1(CC(=O)N/N=C/c2ccc(-c3ccc(Cl)cc3)o2)OCCO1	-10	6	5	7.7*	4.8*
COC(=O)[C@]12C[C@H](CC(=O)NCCCN3CCCC3=O)C(=O)N(Cc3ccc4c(c3)OCO4)C1=C[C@H](C(C)(C)C)O[C@@H]2C	nt	nt	nt	0	nt
O=C(/C=C/c1ccc(O)c(O)c1)OC1C(O)CC(OC(=O)/C=C/c2ccc(O)c(O)c2)(C(=O)O)CC1O (stereo not given)	-2	-2	7	5.7*	2
O=S(=O)(NCc1ccc(Cl)c(Cl)c1)c1cc(Cl)ccc1N1CC[C@@H](O)C1	nt	nt	nt	-1	nt
CCOC(=O)/C(C#N)=C/c1cn(CCC(=O)O)nc1-c1ccc(OC)cc1	-5	-7	7	5.0*	2
Nc1[nH]c(C(=O)c2ccc(Br)cc2)c(-c2ccc(Cl)cc2)c1C(=O)NCCc1c[nH]c2ccccc12	nt	nt	nt	0	nt
Cc1cc(C)nc(NC(=O)/C=C/c2cccs2)c1	-4	1	5	4	nt
Cc1ccc(CN2CC=CS2(=O)=O)cc1	nt	nt	nt	-1	nt
